According to ChEMBL document CHEMBL2062460, “Disubstituted thiourea derivatives and their activity on CNS: synthesis and biological evaluation” (Eur J Med Chem, 2012):
The source made the active and inactive calls.

How the values were obtained:
Micrococcus luteus [1] = experiment: Antibacterial activity against Micrococcus luteus ATCC 10240 after 18 hrs by twofold serial agar dilution technique; format: functional; details: ATCC 10240, 18 h
[2] = test system: Staphylococcus epidermidis; experiment: Antibacterial activity against methicillin-resistant Staphylococcus epidermidis clinical isolate 377/09 after 18 hrs by twofold serial agar dilution technique; format: functional; details: clinical isolate 377/09, 18 h
Outline: (§1)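 Clinical isolates came from patients in Warsaw Medical University Hospitals and were classed as methicillin-susceptible or -resistant. MIC was determined by twofold serial agar dilution on Mueller–Hinton II agar (CLSI), 3.125–400 µg/mL in agar, with compounds in methanol or DMSO. Inoculum was 10^4 CFU/mL and plates were read after 18 h at 35 °C.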

[3] = test system: Staphylococcus epidermidis; experiment: Antibacterial activity against methicillin-resistant Staphylococcus epidermidis clinical isolate 340/09 after 18 hrs by twofold serial agar dilution technique; format: functional; details: clinical isolate 340/09, 18 h; outline: as §1
Staphylococcus aureus [4] = experiment: Antibacterial activity against methicillin-susceptible Staphylococcus aureus clinical isolate 269/08 after 18 hrs by twofold serial agar dilution technique; format: functional; details: clinical isolate 269/08, 18 h; outline: as §1
[5] = test system: Staphylococcus epidermidis; experiment: Antibacterial activity against methicillin-resistant Staphylococcus epidermidis clinical isolate 343/09 after 18 hrs by twofold serial agar dilution technique; format: functional; details: clinical isolate 343/09, 18 h; outline: as §1
Staphylococcus aureus [6] = experiment: Antibacterial activity against methicillin-susceptible Staphylococcus aureus clinical isolate 267/08 after 18 hrs by twofold serial agar dilution technique; format: functional; details: clinical isolate 267/08, 18 h; outline: as §1
Enterococcus hirae [7] = experiment: Antibacterial activity against Enterococcus hirae ATCC 10541 after 18 hrs by twofold serial agar dilution technique; format: functional; details: ATCC 10541, 18 h
[8] = test system: Staphylococcus epidermidis; experiment: Antibacterial activity against Staphylococcus epidermidis ATCC 12228 at 400 ug/disc after 18 hrs by disc diffusion method; format: functional
Outline: (§2)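 Disc diffusion per CLSI on Mueller–Hinton II agar; 9 mm paper discs loaded from methanol or DMSO solutions to 400 µg per disc, dried; growth inhibition zone diameter read after 18 h at 35 °C.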

Staphylococcus aureus [9] = experiment: Antibacterial activity against methicillin-resistant Staphylococcus aureus clinical isolate 307/08 after 18 hrs by twofold serial agar dilution technique; format: functional; details: clinical isolate 307/08, 18 h; outline: as §1
[10] = test system: Bordetella bronchiseptica; experiment: Antibacterial activity against Bordetella bronchiseptica ATCC 4617 at 400 ug/disc after 18 hrs by disc diffusion method; format: functional, organism-based; outline: as §2
Enterococcus hirae [11] = experiment: Antibacterial activity against Enterococcus hirae ATCC 10541 at 400 ug/disc after 18 hrs by disc diffusion method; format: functional; details: ATCC 10541, 18 h, read-out: DIZ; outline: as §2
Pseudomonas aeruginosa [12] = experiment: Antibacterial activity against Pseudomonas aeruginosa NCTC 6749 at 400 ug/disc after 18 hrs by disc diffusion method; format: functional, organism-based; outline: as §2
Candida albicans [13] = experiment: Antifungal activity against Candida albicans ATCC 10231 at 400 ug/disc after 18 hrs by disc diffusion method; format: functional, organism-based
Outline: (§3)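 Yeasts tested by disc diffusion (CLSI) on RPMI agar with 2% glucose; 9 mm paper discs bearing 400 µg compound from methanol or DMSO solution; inhibition zone diameter read after 18 h at 35 °C.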

Bacillus subtilis [14] = experiment: Antibacterial activity against Bacillus subtilis ATCC 6633 after 18 hrs by twofold serial agar dilution technique; format: functional; details: ATCC 6633, 18 h
Bacillus subtilis [15] = experiment: Antibacterial activity against Bacillus subtilis ATCC 6633 at 400 ug/disc after 18 hrs by disc diffusion method; format: functional; details: ATCC 6633, 18 h, read-out: DIZ; outline: as §2
Staphylococcus aureus [16] = experiment: Antibacterial activity against Staphylococcus aureus ATCC 29213 at 400 ug/disc after 18 hrs by disc diffusion method; format: functional; details: ATCC 29213, 18 h, read-out: DIZ; outline: as §2
Staphylococcus aureus [17] = experiment: Antibacterial activity against methicillin-resistant Staphylococcus aureus clinical isolate 376/09 after 18 hrs by twofold serial agar dilution technique; format: functional; details: clinical isolate 376/09, 18 h; outline: as §1
Micrococcus luteus [18] = experiment: Antibacterial activity against Micrococcus luteus ATCC 9341 after 18 hrs by twofold serial agar dilution technique; format: functional; details: ATCC 9341, 18 h
[19] = test system: Staphylococcus epidermidis; experiment: Antibacterial activity against methicillin-resistant Staphylococcus epidermidis clinical isolate 316/08 after 18 hrs by twofold serial agar dilution technique; format: functional; details: clinical isolate 316/08, 18 h; outline: as §1
[20] = test system: Human immunodeficiency virus 1; experiment: Antiviral activity against HIV1 infected in human MT4 cells assessed as virus-induced cytopathogenicity after 4 days by MTT assay; format: functional, organism-based; details: Human immunodeficiency virus 1, MT4, 96 h
Pseudomonas aeruginosa [21] = experiment: Antibacterial activity against Pseudomonas aeruginosa ATCC 15442 at 400 ug/disc after 18 hrs by disc diffusion method; format: functional, organism-based; outline: as §2
[22] = test system: Staphylococcus epidermidis; experiment: Antibacterial activity against methicillin-resistant Staphylococcus epidermidis clinical isolate 311/08 after 18 hrs by twofold serial agar dilution technique; format: functional; details: clinical isolate 311/08, 18 h; outline: as §1
Staphylococcus aureus [23] = experiment: Antibacterial activity against methicillin-susceptible Staphylococcus aureus clinical isolate 261/08 after 18 hrs by twofold serial agar dilution technique; format: functional; details: clinical isolate 261/08, 18 h; outline: as §1
Staphylococcus aureus [24] = experiment: Antibacterial activity against methicillin-susceptible Staphylococcus aureus clinical isolate 367/09 after 18 hrs by twofold serial agar dilution technique; format: functional; details: clinical isolate 367/09, 18 h; outline: as §1
Staphylococcus aureus [25] = experiment: Antibacterial activity against methicillin-resistant Staphylococcus aureus clinical isolate 275/08 after 18 hrs by twofold serial agar dilution technique; format: functional; details: clinical isolate 275/08, 18 h; outline: as §1
[26] = test system: Staphylococcus epidermidis; experiment: Antibacterial activity against methicillin-resistant Staphylococcus epidermidis clinical isolate 342/09 after 18 hrs by twofold serial agar dilution technique; format: functional; details: clinical isolate 342/09, 18 h; outline: as §1
Staphylococcus aureus [27] = experiment: Antibacterial activity against methicillin-susceptible Staphylococcus aureus clinical isolate 268/08 after 18 hrs by twofold serial agar dilution technique; format: functional; details: clinical isolate 268/08, 18 h; outline: as §1
[28] = test system: Staphylococcus epidermidis; experiment: Antibacterial activity against methicillin-resistant Staphylococcus epidermidis clinical isolate 315/08 after 18 hrs by twofold serial agar dilution technique; format: functional; details: clinical isolate 315/08, 18 h; outline: as §1
Staphylococcus aureus [29] = experiment: Antibacterial activity against Staphylococcus aureus NCTC 4163 at 400 ug/disc after 18 hrs by disc diffusion method; format: functional; details: NCTC 4163, 18 h, read-out: DIZ; outline: as §2
Staphylococcus aureus [30] = experiment: Antibacterial activity against methicillin-susceptible Staphylococcus aureus clinical isolate 369/09 after 18 hrs by twofold serial agar dilution technique; format: functional; details: clinical isolate 369/09, 18 h; outline: as §1
Staphylococcus aureus [31] = experiment: Antibacterial activity against Staphylococcus aureus ATCC 6538 at 400 ug/disc after 18 hrs by disc diffusion method; format: functional; details: ATCC 6538, 18 h, read-out: DIZ; outline: as §2
Candida albicans [32] = experiment: Antifungal activity against Candida albicans ATCC 90028 at 400 ug/disc after 18 hrs by disc diffusion method; format: functional, organism-based; outline: as §3
Staphylococcus aureus [33] = experiment: Antibacterial activity against methicillin-resistant Staphylococcus aureus clinical isolate 277/08 after 18 hrs by twofold serial agar dilution technique; format: functional; details: clinical isolate 277/08, 18 h; outline: as §1
[34] = test system: Staphylococcus epidermidis; experiment: Antibacterial activity against methicillin-resistant Staphylococcus epidermidis clinical isolate 317/08 after 18 hrs by twofold serial agar dilution technique; format: functional; details: clinical isolate 317/08, 18 h; outline: as §1
Staphylococcus aureus [35] = experiment: Antibacterial activity against Staphylococcus aureus ATCC 25923 after 18 hrs by twofold serial agar dilution technique; format: functional; details: ATCC 25923, 18 h
Outline: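 Twofold serial agar dilution on Mueller–Hinton II agar, following CLSI guidelines. Compounds were dissolved in methanol or DMSO and tested at final agar concentrations of 3.125–400 µg/mL. Final inoculum was 10^4 CFU/mL.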

Proteus vulgaris = experiment: Antibacterial activity against Proteus vulgaris NCTC 4635 at 400 ug/disc after 18 hrs by disc diffusion method; format: functional, organism-based; outline: as §2

S=C(Nc1ccc(I)cc1)Nc1nc[nH]n1
50 µg/mL: MIC [5] | MIC (Staphylococcus aureus [9]) | MIC (Staphylococcus aureus [17]) | MIC [19] | MIC [22] | MIC (Staphylococcus aureus [25]) | MIC [28] | MIC (Staphylococcus aureus [30]) | MIC [34]
18 mm: zone of inhibition at 400 µg/disc (Bacillus subtilis [15])
25 µg/mL: MIC [2] | MIC [3] | MIC (Staphylococcus aureus [4]) | MIC (Staphylococcus aureus [6]) | MIC (Staphylococcus aureus [23]) | MIC (Staphylococcus aureus [24]) | MIC [26] | MIC (Staphylococcus aureus [27]) | MIC (Staphylococcus aureus [33]) | MIC (Staphylococcus aureus [35])
12 mm: zone of inhibition at 400 µg/disc (Staphylococcus aureus [29]) | zone of inhibition at 400 µg/disc (Staphylococcus aureus [31])
400 µg/mL: MIC (Enterococcus hirae [7])
13 mm: zone of inhibition at 400 µg/disc (Enterococcus hirae [11]) | zone of inhibition at 400 µg/disc (Staphylococcus aureus [16])
12.5 µg/mL: MIC (Micrococcus luteus [1]) | MIC (Bacillus subtilis [14]) | MIC (Micrococcus luteus [18])
> 46 µM: EC50 [20]
inactive: diameter of the inhibition zone (DIZ) [8] | diameter of the inhibition zone (DIZ) [10] | diameter of the inhibition zone (DIZ) (Pseudomonas aeruginosa [12]) | diameter of the inhibition zone (DIZ) (Candida albicans [13]) | diameter of the inhibition zone (DIZ) (Pseudomonas aeruginosa [21]) | diameter of the inhibition zone (DIZ) (Candida albicans [32]) | diameter of the inhibition zone (DIZ) (Proteus vulgaris)

S=C(Nc1ccc(Cl)cc1)Nc1nc[nH]n1
50 µg/mL: MIC (Staphylococcus aureus [33])
200 µg/mL: MIC (Enterococcus hirae [7]) | MIC [26]
25 µg/mL: MIC (Micrococcus luteus [1]) | MIC [2] | MIC (Staphylococcus aureus [4]) | MIC [5] | MIC (Staphylococcus aureus [6]) | MIC (Staphylococcus aureus [9]) | MIC (Staphylococcus aureus [17]) | MIC (Micrococcus luteus [18]) | MIC [19] | MIC [22] | MIC (Staphylococcus aureus [23]) | MIC (Staphylococcus aureus [24]) | MIC (Staphylococcus aureus [25]) | MIC (Staphylococcus aureus [27]) | MIC [28] | MIC (Staphylococcus aureus [30]) | MIC [34] | MIC (Staphylococcus aureus [35])
20 mm: zone of inhibition at 400 µg/disc ([8]; ATCC 12228, 18 h, read-out: DIZ)
23 mm: zone of inhibition at 400 µg/disc (Enterococcus hirae [11]) | zone of inhibition at 400 µg/disc (Staphylococcus aureus [29])
17 mm: zone of inhibition at 400 µg/disc (Staphylococcus aureus [16])
15 mm: zone of inhibition at 400 µg/disc (Staphylococcus aureus [31])
> 47 µM: EC50 [20]
12.5 µg/mL: MIC [3] | MIC (Bacillus subtilis [14])
22 mm: zone of inhibition at 400 µg/disc (Bacillus subtilis [15])
inactive: diameter of the inhibition zone (DIZ) [10] | diameter of the inhibition zone (DIZ) (Pseudomonas aeruginosa [12]) | diameter of the inhibition zone (DIZ) (Candida albicans [13]) | diameter of the inhibition zone (DIZ) (Pseudomonas aeruginosa [21]) | diameter of the inhibition zone (DIZ) (Candida albicans [32]) | diameter of the inhibition zone (DIZ) (Proteus vulgaris)
